# Most compounds without a hit are left out; they make up all but 2.5% or so of the library.
# TRPC6 act: mouse TRPC6 channel activation; Q61143; HEK293-TRPC6 membrane potential dye fluorescence; hits give high values; B-score at 10 µM; 0.13% of 310,000 active; AID 2550;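 active = B-score of the integrated fluorescence ratio above library mean plus 3 SD, and starting fluorescence ratio within library mean plus 5 SD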;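 also: higher score means more depolarization so channel activation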
# TRPC4 agonist: opens the mouse TRPC4 cation channel | Q9QUQ5 | HEK293 TRPC4beta/mu-opioid, Fluo4 calcium fluorescence; hits give high values | B-score at 10 µM | 0.49% of 310,000 active;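 active = B-score above 5 SD of library B-scores, and initial fluorescence ratio not above library mean plus 5 SD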;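 also: positive B-score marks a calcium rise read as TRPC4 activation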
#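 Assay system – TRPC4beta and mu-opioid receptor HEK293 stable cells · Measured by – Fluo4 fluorescence, kinetic · Schedule – dye loading 45 min room temperature, 110 s kinetic read · Read-out – B-scored integrated calcium fluorescence ratio · Controls – buffer and maximal DAMGO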
# TRPC6 inhibitor: inhibitors of mouse TRPC6 channel; HEK293-TRPC6, membrane potential dye, ACh-evoked depolarization; hits give low values; B-score at 10 µM; 1.1% of 310,000 active;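 active = B-score under library mean minus 3 SD, initial fluorescence not abnormally high, positive integrated signal ratio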;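 also: B-score derived from integrated fluorescence ratio over the kinetic read; more negative B-score means stronger inhibition of depolarization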
# TRPC4 block: TRPC4 (mouse) channel inhibition | 0.39% of 300,000 active | AID 2247 | B-score at 10 µM | HEK293 TRPC4beta/mu-opioid, DAMGO-evoked Fluo4 calcium flux; hits give low values;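 active = B-score over 3 SD under the library average, no early fluorescence shift, positive overall ratio signal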
#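 System: stable TRPC4beta/mu-opioid receptor HEK293 cells; Dosing: single-point compound dosing; Measured by: Fluo4 Ca2+ flux fluorescence; Read-out basis: per-well B score of integrated baseline-normalized Fluo4 ratio.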
# TRPC4 potent: TRPC4 (mouse) allosteric potentiation. AID 2227. HEK293 TRPC4beta/mu-opioid, DAMGO EC20, Fluo-4 Ca2+ flux; hits give high values. 0.42% of 310,000 active. Q9QUQ5. B-score at 10 µM;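 active = B-score of calcium response area above 5 SD of library B-scores, with initial fluorescence ratio within 5 SD of library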;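 also: B-score of integrated fluorescence ratio over time as area under calcium response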
# Platelet DG rel: modulates dense granule release in human platelets; human platelet-rich plasma, SFLLRN dense granule ATP release, luminescence; inhibition, %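 (compounds screened at 7.5 µM in platelet-rich plasma)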; 0.22% of 300,000 active; AID 1663;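 active = mean replicate score, as percent of positive control, at or above 50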
# Numbers without * were called inactive; i = inactive.
SMILES,TRPC6 act,TRPC4 agonist,TRPC6 inhibitor,TRPC4 block,TRPC4 potent,Platelet DG rel
CN(C)C(CNC(=O)Cc1c(Cl)cccc1Cl)c1ccccc1 (configuration not stated),i,219*,i,i,i,-1
CC/C(=C\C=C\[C@@H]1C=C[C@@H]2CCC[C@H]2[C@@H]1C(=O)c1ccc[nH]1)[C@@H]1O[C@@H]([C@@H](C)C(=O)O)CC[C@@H]1C,i,67*,i,i,i,0
Cc1ccc(CN2C3CCCC2CC(NC(=S)NCc2ccccc2)C3)cc1 (configuration not stated),i,i,i,-8*,i,1
O=P(O)(O)/C=C(\Cl)c1ccccc1,i,i,i,i,i,-1
CSc1ccccc1C(=O)C1CCCN(Cc2cccc(C)n2)C1 (configuration not stated),i,i,i,i,i,1
CCc1ccc(CN2CCCC(C(=O)c3sccc3C)C2)o1 (configuration not stated),i,i,i,-8*,i,3
O=C(CCCC1=NS(=O)(=O)c2ccccc2N1)N1CCC2(CC1)OCCO2,i,i,i,i,i,0
CCOc1ccc(-n2c(-c3ccoc3)nc3ccccc3c2=O)cc1,i,i,i,i,i,-4
CC1CCCN(C(=O)CCl)C1 (configuration not stated),i,i,i,i,i,8
Cc1ccccc1C(O)(Cc1ccccc1)C1CN2CCC1CC2 (configuration not stated),i,87*,i,i,i,0
CC(Cc1ccsc1)NCc1cn[nH]c1-c1ccc(F)cc1F (configuration not stated),i,i,i,i,i,4
COc1ccc(O)c(CN2CCCC(C(=O)c3sccc3C)C2)c1 (configuration not stated),i,i,i,-7*,i,3
Cc1ccc(C)c(-n2c(C)nc3ccccc3c2=O)c1,i,i,i,i,i,-6
N=c1n(CCO)c2ccccc2n1Cc1ccccc1,i,i,i,-7*,i,-34
COc1ccc(C(=O)C(Cc2ccccc2)N(C)C)cc1 (configuration not stated),i,i,i,i,i,11
O=c1[nH]c(=O)n(-c2cccc3ccccc23)c(O)c1/C=N/N1CCCCC1c1cccnc1 (configuration not stated),i,i,i,i,i,-3
C[N+]1(CCC(C(N)=O)(c2ccccc2)c2ccccc2)CCCCC1,i,i,-9.7*,i,i,2
CC1CCCC(C)N1/N=C/c1c[nH]c2ccc(Br)cc12 (configuration not stated),i,i,i,i,34*,8
Cc1ccc(C)c(NC(=S)NCCc2cnc[nH]2)c1,i,142*,i,i,i,-3
O=C(Nc1ccccc1Cl)OC1CN2CCC1CC2 (configuration not stated),i,i,i,i,25*,0
CC(C)Oc1cc(-n2c(=S)[nH]c3ccccc3c2=O)c(Cl)cc1Cl,i,i,i,i,12*,-5
O=[N+]([O-])c1ccc(N2CCNCC2)cc1NCC1CCCO1 (configuration not stated),i,i,i,i,i,-3
O=[N+]([O-])c1ccc(N2CCNCC2)cc1NC1CC1,i,117*,i,i,i,1
Cc1ccc(C(=O)NC2CC3CCC(C2)N3)cc1 (configuration not stated),i,i,i,-5*,i,1
CCc1c(C(=O)NN2C(=O)C3C4CCC(O4)C3C2=O)csc1C (configuration not stated),i,i,i,i,i,-6
SMILES,TRPC6 act,TRPC4 agonist,TRPC6 inhibitor,TRPC4 block,TRPC4 potent,Platelet DG rel
CN1CCN(Cc2nc3ccccc3n2C)CC1,i,i,i,i,11*,4
CCCCn1c(NS(=O)(=O)c2ccccc2)c(C(=O)OCC)c2nc3ccccc3nc21,i,i,i,i,i,-13
CCCN1CCC[C@@H]2Cc3nc(N)ncc3C[C@H]21,i,i,i,i,11*,5
O=C(c1ccc2c3c(cccc13)CC2)C1CCCN(CC2CC2)C1 (configuration not stated),i,158*,i,i,i,-10
N#Cc1ccc(N2CCNCC2)c(F)c1,i,53*,i,i,i,-2
Clc1ccc2c(c1)C(c1ccccc1Cl)=NCc1nnc(N3CCN(CCOc4ccccc4)CC3)n1-2,i,i,i,i,29*,18
Clc1cccc(C2NCCc3[nH]cnc32)c1 (configuration not stated),i,50*,i,i,i,-1
Clc1ccc2c(c1)C(c1ccccc1Cl)=NCc1nnc(N3CCN(CCSc4ccccc4)CC3)n1-2,i,i,i,i,i,-8
CCc1n[nH]c(CCN)n1,i,155*,i,i,i,-7
NS(=O)(=O)c1ccc(N2CCNCC2)cc1,i,i,i,i,i,6
COC(=O)C1=CCCN(C)C1,i,99*,i,i,i,-3
CCOC(=O)c1cccc(-[n+]2c(-c3ccccc3)cc(-c3ccccc3)cc2-c2ccccc2)c1,i,i,i,i,i,-1
O=c1[nH]c(=O)n(Cc2ccc(F)cc2)c(O)c1C=NCCCO,i,57*,i,-5*,i,3
O=c1[nH]sc2cc(F)ccc12,i,i,i,i,i,22
Fc1ccc(C2NCCc3[nH]cnc32)cc1 (configuration not stated),i,60*,i,i,i,11
COC(=O)C(C)NC(=S)N1CC2C[C@@H](C1)Cn1c2cccc1=O (some centres not stated),i,i,i,i,i,4
CN(C)C1(CNC(=O)Cc2ccccc2F)CCCCC1,i,i,i,i,i,5
CN(C)C1(CNC(=O)c2ccc(Cl)c(S(=O)(=O)NCc3ccco3)c2)CCCCC1,i,73*,i,i,i,0
CCN1CCC(N(C)C2CCCCC2)CC1,i,i,i,i,i,0
CCOC(=O)c1ccc(-[n+]2c(-c3ccccc3)cc(-c3ccccc3)cc2-c2ccccc2)cc1,i,i,i,i,i,-4

# Screening results (PubChem)
